# Experimental data gathered from unrelated publications.
# DRD3: D(3) dopamine receptor (DRD3, Homo sapiens, UniProt P35462)
# PDE10A: cAMP and cAMP-inhibited cGMP 3',5'-cyclic phosphodiesterase 10A (PDE10A, Homo sapiens, UniProt Q9Y233)
Compound,target,test,conditions,endpoint,result
Cc1[nH]c(C)c(S(=O)(=O)Nc2ccc(Cl)c(C(F)(F)F)c2)c1C(=O)N1CCC(F)(F)C1,DRD3,"β-arrestin recruitment, agonist",90 min,Emax,109%
CCOC(=O)[C@@]12C[C@@H]1[C@@H](n1cnc3c(NCCCCc4ccccc4)nc(C#Cc4ccc(Cl)s4)nc31)[C@H](O)[C@@H]2O,"Sodium-dependent dopamine transporter (SLC6A3, Homo sapiens, UniProt Q01959)","ligand displacement, radioligand",10 µM,inhibition,9%
COc1ccc2nccc(Cc3cccc(-c4ccccc4)c3)c2c1,PDE10A,"enzyme activity, inhibitor, FP",0.1 µM,inhibition,5%
COc1ccc2oc(-c3ccc4nc(N)oc4c3)c/c(=N\c3ccccc3NC(=O)CCN)c2c1,"Discoidin domain-containing receptor 2 (DDR2, Homo sapiens, UniProt Q16832)",binding,1 µM,remaining binding,85%
CCCCC(=O)Nc1ccc(-c2ccc3ncn(CCC)c(=O)c3c2)cn1,"Leukocyte tyrosine kinase receptor (LTK, Homo sapiens, UniProt P29376)","binding, competition with immobilised ligand",0.5 µM,remaining binding,100%
C1=C/COCc2cc(ccc2OCCN2CCCC2)Nc2nccc(n2)-c2cccc(c2)COC/1,"AP2-associated protein kinase 1 (AAK1, Homo sapiens, UniProt Q2M2I8)",binding,0.1 µM,remaining binding,52%
COc1ccc(Cc2nccc3cc(OC)c(OC)cc23)cc1,PDE10A,"enzyme activity, inhibitor, FP",0.1 µM,inhibition,38%
Cc1[nH]c(C)c(S(=O)(=O)Nc2ccc(C(F)(F)F)c(Cl)c2Cl)c1C(=O)N1CCC(F)(F)C1,DRD3,"β-arrestin recruitment, agonist",90 min,Emax,105%
COc1ccc(Cc2ccnc3ccccc23)cc1OC,PDE10A,"enzyme activity, inhibitor, FP",0.1 µM,inhibition,11%
[2H]C1([2H])CCC([2H])([2H])N1C(=O)c1c(C)[nH]c(C)c1S(=O)(=O)Nc1ccc(C(F)(F)F)c(Cl)c1,DRD3,"β-arrestin recruitment, agonist",90 min,Emax,92%
COc1cc2ncnc(Cc3ccnc(-c4ccccc4)c3)c2cc1OC,PDE10A,"enzyme activity, inhibitor, FP",0.1 µM,inhibition,58%
Cc1[nH]c(C)c(S(=O)(=O)Nc2cc(Cl)cc(Cl)c2Cl)c1C(=O)N1CCC(F)(F)C1,DRD3,"β-arrestin recruitment, agonist",90 min,Emax,103%
